# Source: PubChem (Broad Institute)
# This is a sample that favours compounds with a hit; in the whole collection about 1.9% have one here.
# SR-BI DiI inh = inhibitors of mouse SR-BI mediated HDL lipid uptake; 320,000 tested, 0.96% active; ldlA[mSR-BI] CHO cells, DiI-HDL uptake fluorescence, 3 h; inhibition, % at 12.5 µM;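 active means mean replicate inhibition of at least 70% and a set share of replicates each scoring 70 or more; inconclusive means meets just one of the two criteria; inactive means fails both criteria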;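 further: 0% = median of neutral control wells and 100% = median of positive control wells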
# Target sequence (Q61009 whole entry, looked up): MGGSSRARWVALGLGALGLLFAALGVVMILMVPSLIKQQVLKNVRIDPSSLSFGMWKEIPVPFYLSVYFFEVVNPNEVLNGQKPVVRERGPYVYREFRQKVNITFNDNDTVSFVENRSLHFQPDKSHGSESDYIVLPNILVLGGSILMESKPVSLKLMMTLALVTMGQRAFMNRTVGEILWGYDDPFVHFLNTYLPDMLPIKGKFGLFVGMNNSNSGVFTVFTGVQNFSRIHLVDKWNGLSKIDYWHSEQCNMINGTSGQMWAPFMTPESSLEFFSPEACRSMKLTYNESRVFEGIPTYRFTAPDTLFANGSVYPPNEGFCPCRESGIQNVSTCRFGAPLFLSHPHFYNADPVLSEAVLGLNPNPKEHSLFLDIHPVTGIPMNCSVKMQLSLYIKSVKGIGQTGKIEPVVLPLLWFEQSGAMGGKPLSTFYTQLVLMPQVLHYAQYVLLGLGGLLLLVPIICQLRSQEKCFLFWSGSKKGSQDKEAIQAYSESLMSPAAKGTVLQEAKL
# N-glyco inh = N-linked glycosylation inhibition; D54 ERlucT glycosylation luciferase reporter, 24 h; percent of 100 nM tunicamycin response; reporter increase, % at 12.5 µM; 360,000 tested, 0.23% active; AID 588692;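 active means mean luciferase reporter signal, scaled so untreated is 0 and the glycosylation-blocking control 100, at or above a set limit in every replicate; inconclusive means mean reaches the limit but not every replicate does; inactive means mean below the limit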;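 further: luciferase carries N-glycosylation sites so blocking glycosylation raises the light; 0% = median of neutral control wells and 100% = median of 100 nM tunicamycin wells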
# Rtt109 Vps75 = blocks Candida albicans Rtt109/Vps75 acetyltransferase activity; inhibition, % at 34.9 µM; AID 540336; Q5AAJ8; 330,000 tested, 0.16% active; purified Rtt109/Vps75, ThioGlo CoA-SH fluorescence, 4 h;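 active means inhibition of at least 50% in every replicate; inconclusive means best replicate reaches 50% inhibition but some replicates fall short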
# PglD DTNB = blocks C. jejuni PglD acetyltransferase activity; 360,000 tested, 0.098% active; purified PglD enzyme, DTNB colorimetric CoA detection; inhibition, % at 12.5 µM; in the data active means inhibition above about 16%, passing the limit was not always enough; inconclusive means no clear call, values can overlap the other calls
# SR-BI uptake up = activators of SR-BI mediated HDL lipid uptake. CHO ldlA[mSR-BI] cells, DiI-HDL uptake fluorescence, 3 h; 100 = double the neutral-control signal. activation, % at 12.5 µM. 320,000 tested, 0.096% active. AID 504775;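 active means mean replicate activation of at least 60% and every replicate at or above 60%; inconclusive means mean or all-replicate condition met, but not both; inactive means mean below 60% and not all replicates reaching 60%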;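 further: 0% = median plate neutral-control signal and 100% = twice that signal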
#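 Test system: SR-BI-overexpressing, LDLR-lacking CHO cells. Measured by: DiI fluorescence, bottom read. Medium: Ham's F12 with 0.5% BSA, HEPES 25 mM, pH 7.4. Timing: 3 h uptake period with compound, 37 °C.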
# Env fusion inh = inhibitors of HIV Env-mediated cell fusion; inhibition, % at 12.3 µM; AID 651610; 360,000 tested, 1.1% active; HeLa-JRFL Env/CEM21 cell fusion, luciferase;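 active means mean replicate inhibition score of at least 50 and every replicate individually at or above 50; inconclusive means only one of the two criteria met; inactive means mean below 50 and not all replicates reaching 50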;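 further: 0% = plate neutral controls and 100% = maraviroc near 300 nM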
# An asterisk follows results filed as active; ? = inconclusive; . = not tested or not shown; [ ] = remark or other dose.
SMILES,SR-BI DiI inh,N-glyco inh,Rtt109 Vps75,PglD DTNB,SR-BI uptake up,Env fusion inh
COc1cccc(-c2csc(N3CCN(C(=O)Nc4ccc(Cl)cc4)CC3)n2)c1,56,-4,-6,.,-56,23
Cc1cccc(NC(=O)Nc2ccc(Oc3c(F)c(F)c(F)c(F)c3F)cc2)c1,-19,-1,-5,-1,19,.
COc1cccc(NC(=O)CSc2nnc(Cc3cccs3)n2-c2ccc(C)cc2)c1,24,-1,16,-4,-24,84*
CC(C)NC(=O)Nc1ccc2c(c1)C(=O)N([C@@H](C)CO)C[C@@H](C)[C@@H](CN(C)C(=O)CCC(F)(F)F)OCCCC[C@H](C)O2,.,.,.,-3,.,-17[16.7 µM]
CN1CC(=O)N2C(c3cccc([N+](=O)[O-])c3)c3[nH]c4ccccc4c3C[C@H]2C1=O (stereo not given in full),80*,9,3,2,-80,19
CC(C)(C)n1nnnc1C(c1cccs1)N(Cc1ccccc1)Cc1ccco1 (stereo not given),5,-9,0,-3,-5,.
COc1ccc(-c2csc(N3CCN(c4cc5c(cc4Cl)nc(-c4ccncc4)n5CCOCCO)CC3)n2)cc1,61,2,-7,0,-61,27
COc1ccc(C(=O)Nc2ccc(NC(=O)c3ccccc3OC)nc2)cc1,79*,-3,6,2,-79,19
C[C@@H]1CN([C@H](C)CO)C(=O)c2cccc(N(C)C)c2O[C@H]1CN(C)S(C)(=O)=O,.,.,.,-6,.,4[16.7 µM]
COC(=O)C[C@H]1CC[C@H]2[C@@H](COc3ccc(NS(=O)(=O)c4ccccc4Cl)cc3C(=O)N2C)O1,.,.,.,.,.,9[16.7 µM]
O=C(C[C@@H]1CC[C@@H]2[C@H](COC[C@@H](O)CN2S(=O)(=O)c2cccc(F)c2)O1)Nc1ccccc1,.,.,.,4,.,.
COc1ccc(OC)c(-c2cc(C(=O)NCCCn3ccnc3)no2)c1,54,2,9,.,-54,-44
CC(C)=CCNc1ncnc2c1c(C#N)cn2C1OC(CO)C(O)C1O (stereo not given),5,2,-5,.,-5,58*
COc1ccccc1NC(=O)N1C[C@@H]2[C@H](c3ccccc31)[C@H](CO)N2C(=O)C1CC1,.,.,.,-9,.,.
O=C(c1cnccn1)N1CC[C@@H]2[C@@H](CO)Nc3ccc(-c4ccccc4)cc3[C@@H]21,.,.,.,2,.,.
CC(C)C[C@@H]1NC(=O)[C@@H]2C[C@H](C(=O)NCc3ccc(F)cc3)[C@H](c3ccc(O)cc3)N2C1=O,.,.,.,6,.,7[16.7 µM]
Cc1cc2c3c(c1C)C1(C(=O)N3C(C)(C)CC2C)C(C#N)=C(N)Oc2cc(O)ccc21 (stereo not given),-20,-2,4,3,20,62*
Cc1cccc(C)c1NC(=O)C1(C)CN(S(C)(=O)=O)CC(=O)N1CCc1ccccc1F (stereo not given),.,.,.,.,.,57*
O=C(Nc1ccc(Oc2c(F)c(F)c(F)c(F)c2F)cc1)OC1CCN2Cc3ccccc3N=C12 (stereo not given),39,29*,6,-1,-22,.
Cc1cc(C)c(C)c(S(=O)(=O)N2CCC(C(=O)NCc3cccs3)CC2)c1C,.,1,.,3,.,-10
CCCN1C=CC(=C2C(=O)c3ccccc3C2=O)C=C1,-1,-25,7,2,1,107*
COc1ccccc1C#Cc1ccc2c(c1)O[C@H](CN(C)Cc1ccncc1)[C@@H](C)CN([C@@H](C)CO)S2(=O)=O,.,.,.,-5,.,48*[16.7 µM]
O=C(Nc1ccc2c(c1)COC2=O)c1ccc(Cl)c(Cl)c1,72*,-4,-6,4,-72,-166
CCOc1cc(S(=O)(=O)N2CCC(Cc3ccccc3)CC2)c(OCC)cc1-n1cnnn1,17,-7,55*,2,-17,43
C[C@H]1CCCCO[C@@H](CN(C)Cc2ccncc2)[C@@H](C)CN([C@@H](C)CO)C(=O)c2cc(NC(=O)Nc3ccccc3)ccc2O1,.,.,.,-2,.,58*[16.7 µM]
CO[C@@H]1CN(C)C(=O)c2ccc(NC(=O)C3CC3)cc2OC[C@H](C)N(C(=O)c2ccccc2)C[C@H]1C,.,.,.,2,.,.
C#Cc1ccc([C@@H]2C=C(C(=O)N3CCCCCCC3)O[C@H](OCCCCO)C2)cc1,.,.,.,.,.,14[16.7 µM]
CCCC(=O)Nc1ccc2c(c1)C(=O)N(C)[C@@H]1CC[C@@H](CC(=O)NCc3ccccc3)O[C@H]1CO2,.,.,.,-2,.,-2[16.7 µM]
